Assay results from different studies.
Target: Ephrin type-A receptor 5 (EPHA5, Homo sapiens, UniProt P54756)

SMILES	observed	mode	method	tested at	measurement	value
C#Cc1n[nH]c2c(-c3cn([C@@H](C)c4ccccn4)c(=O)[nH]c3=O)cc(F)cc12	enzyme activity	inhibitor		0.1 µM	inhibition	8.9%
CC(C)(C)c1cc(C=C(C#N)C#N)cc(Br)c1O	enzyme activity	inhibitor		0.5 µM	remaining activity	106%
Cn1cc(-c2cc(F)cc(N3CCn4c(cc5c4CCCC5)C3=O)c2CO)cc(Nc2ccc(N3CCN(C4COC4)CC3)cn2)c1=O	enzyme activity	inhibitor		0.1 µM	inhibition	11%
COc1cc(Nc2ncc(F)c(Nc3ccc4c(n3)NC(=O)C(C)(C)O4)n2)cc(OC)c1OC	binding		competition with immobilised ligand	10 µM	inhibition	64%
COc1ncccc1-c1cnn2ccc(N3CCN(C(=O)OC(C)C)CC3)nc12	binding		competition with immobilised ligand	1 µM	remaining binding	100%
Cc1nn(C)cc1-c1nc2c(N3CCN(Cc4ccc(Cl)cc4)CC3)c(Cl)cnc2[nH]1	binding		competition with immobilised ligand	1 µM	remaining binding	100%
C#Cc1n[nH]c2c(-c3cn([C@@H](C)c4ccccc4)c(=O)[nH]c3=O)cc(F)cc12	enzyme activity	inhibitor		0.1 µM	inhibition	5.4%
Cn1cc(-c2cccc(N3CCc4c(sc5c4CC(C)(C)C5)C3=O)c2CO)cc(Nc2ccncn2)c1=O	enzyme activity	inhibitor		1 µM	inhibition	1%
O=c1[nH]c2ccccc2n1C1CCN(Cc2ccc(-c3[nH]c4cc5ncnc5cc4nc3-c3ccccc3)cc2)CC1	cell-free assay			0.5 µM	remaining signal	102%
Cn1cncc1[C@@](O)(COc1ccc(C#N)cc1-c1ccc(OC(F)(F)F)cc1)c1ccc(C#N)cc1	cell-free assay		competition with immobilised ligand	1 µM	remaining binding	67%
